Source: ChEMBL document CHEMBL4425095, “Novel Cephalosporins Selectively Active on Nonreplicating Mycobacterium tuberculosis” (J Med Chem, 2016)
Values after ≈ are worked out from the molar mass of the structure shown. Active and inactive are the calls of the source. No cut-off for these calls is given here.

Columns and labels:
[1] = Cytotoxicity against human HepG2 cells assessed as reduction in cell viability after 2 days by Celltiter-Glo reagent based assay; conditions: read-out: LD50
In short: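 HepG2 cells in DMEM with 10% FBS, pyruvate, glutamine and nonessential amino acids. Seeded at 3000 cells/well and exposed 2 days to compound or vehicle (≤1% DMSO final). Reported as LD50.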

[2] = Stability in pH 7.4 phosphate buffer solution assessed as parent compound remaining at 5 to 50 ug/ml at 37 degC measured every 12 hrs up to 144 hrs by LC-MS analysis; format: physicochemical
In short: (§1)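 Compound at 50 μg/mL in cell-free PBS pH 7.4, or nonreplicating medium pH 5.0 (BSA, tyloxapol, lysine, pantothenate omitted) with or without 0.5 mM NaNO2. Poorly soluble compounds at 5 μg/mL in 50:50 acetonitrile mixtures, pH readjusted to 5.0.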

[3] = Stability in pH 5 non-replicating medium assessed as parent compound remaining at 5 to 50 ug/ml at 37 degC measured every 12 hrs up to 144 hrs by LC-MS analysis; format: physicochemical; conditions: buffer; in short: as §1
[4] = Stability in pH 5 non-replicating medium containing 0.5 mM NaNO2 assessed as parent compound remaining at 5 to 50 ug/ml at 37 degC measured every 12 hrs up to 144 hrs by LC-MS analysis; format: physicochemical; conditions: buffer; in short: as §1
[5] = tested on: Mycobacterium tuberculosis; assay: Bactericidal activity against wild-type replicating Mycobacterium tuberculosis H37Rv assessed as reduction in CFU in presence of beta-lactamase inhibitor clavulanate; format: functional, organism-based
[6] = tested on: Mycobacterium tuberculosis; assay: Bactericidal activity against wild-type non-replicating Mycobacterium tuberculosis H37Rv at 1 to 100 ug/ml incubated for 7 days measured at OD580 = 0.1 in presence of up to 0.5 mM NaNO2; format: functional, organism-based
In short: (§2)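 Wild-type H37Rv resuspended at OD580 0.1 in nonreplicating medium with NaNO2 at 0–1 mM, one plate per nitrite level. Exposed to compound for 7 days, then standard outgrowth assay to estimate survivors.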

[7] = tested on: Mycobacterium tuberculosis; assay: Bactericidal activity against wild-type non-replicating Mycobacterium tuberculosis H37Rv at 1 to 100 ug/ml incubated for 7 days measured at OD580 = 0.1 in presence of 1 mM NaNO2; format: functional, organism-based; in short: as §2
[8] = tested on: Mycobacterium tuberculosis; assay: Bactericidal activity against wild-type non-replicating Mycobacterium tuberculosis H37Rv multi-stress model at 0.1 to 100 ug/ml incubated for 7 days measured at OD580 = 0.01 by charcoal agar resazurin assay; format: functional, organism-based
[9] = tested on: Mycobacterium tuberculosis; assay: Bactericidal activity against wild-type non-replicating Mycobacterium tuberculosis H37Rv multi-stress model incubated for 7 days measured at OD580 = 0.01 by charcoal agar resazurin assay; format: functional, organism-based
In short: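 Nonreplicating wild-type H37Rv at OD580 0.1 or 0.01 treated 7 days with or without 0.5 mM NaNO2. 10 μL spotted onto 7H11-OADC-charcoal agar and incubated 7–10 days at 37 °C. Developed with Alamar blue:Tween80 1:1 for 1 h; fluorescence read at ex 530/em 590. Complete loss of fluorescence taken as ≥2–3 log10 CFU reduction.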

Compound	CC50 at 48 h [1]	further results
COC(=O)C1=C(C)CS[C@@H]2[C@H](NC(=O)COc3ccccc3)C(=O)N12	> 100 µg/mL	–
CCCOC(=O)C1=C(C)CS[C@@H]2[C@H](NC(=O)CCc3ccc(OC)cc3)C(=O)N12	> 100 µg/mL	–
COC(=O)C1=C(C)CS[C@@H]2[C@H](NC(=O)[C@@H](c3ccccc3)N(C)C)C(=O)N12	> 100 µg/mL	–
CCCc1noc(C2=C(C)CS[C@@H]3[C@H](NC(=O)CCc4ccc(C)cc4)C(=O)N23)n1	> 100 µg/mL	–
CCCc1noc(C2=C(C)CS[C@@H]3[C@H](NC(=O)CCc4ccc(Cl)cc4)C(=O)N23)n1	> 100 µg/mL	–
CCCOC(=O)C1=C(C)CS[C@@H]2[C@H](NC(=O)CCc3ccccc3)C(=O)N12	> 100 µg/mL	–
CCCc1noc(C2=C(C)CS[C@@H]3[C@H](NC(=O)Cc4ccc(OC)cc4)C(=O)N23)n1	72.4 µg/mL (≈ 169 µM)	–
C#CCOC(=O)C1=C(C)CS[C@@H]2[C@H](NC(=O)COc3ccc(Cl)cc3)C(=O)N12	63.4 µg/mL (≈ 151 µM)	–
CCCc1noc(C2=C(C)CS[C@@H]3[C@H](NC(=O)CCc4ccc(F)cc4)C(=O)N23)n1	> 100 µg/mL	–
CCCc1noc(C2=C(C)CS[C@@H]3[C@H](NC(=O)Cc4ccc(Cl)cc4)C(=O)N23)n1	20.6 µg/mL (≈ 47.6 µM)	–
CC1=C(C(=O)O)N2C(=O)[C@@H](NC(=O)Cc3ccc(Cl)cc3)[C@H]2SC1	> 100 µg/mL	–
CCOC(=O)C1=C(C)CS[C@@H]2[C@H](NC(=O)COc3ccc(OC)cc3)C(=O)N12	> 100 µg/mL	–
CCCOC(=O)N[C@@H]1C(=O)N2C(C(=O)OCCC)=C(C)CS[C@H]12	> 100 µg/mL	Stability [2]: 80%; Stability [3]: 100%; Stability [4]: 100%; Activity [5]: inactive
CCCN[C@@H]1C(=O)N2C(C(=O)OCCC)=C(C)CS[C@H]12	> 100 µg/mL	Stability [2]: 100%; Stability [3]: 100%; Stability [4]: 40%; Activity [5]: inactive
CC1=C(c2nc(C)no2)N2C(=O)[C@@H](NC(=O)Cc3ccc(Cl)cc3)[C@H]2SC1	> 100 µg/mL	–
CO[C@H]1/C=C/O[C@@]2(C)Oc3c(C)c(O)c4c(O)c(c(/C=N/N5CCN(C)CC5)c(O)c4c3C2=O)NC(=O)/C(C)=C\C=C\[C@H](C)[C@H](O)[C@@H](C)[C@@H](O)[C@@H](C)[C@H](OC(C)=O)[C@@H]1C	–	Activity [6]: inactive; Activity [7]: Active
CCCCOC(=O)C1C(C)=CS[C@@H]2[C@H](NC(=O)COc3ccccc3)C(=O)N12 (some centres not stated)	61.8 µg/mL (≈ 153 µM)	–
CCCOC(=O)C1C(C)=CS[C@@H]2[C@H](NC(=O)CCc3ccc(OC)cc3)C(=O)N12 (some centres not stated)	> 100 µg/mL	–
CC1=C(c2nc(C)no2)N2C(=O)[C@@H](NC(=O)OCC(C)(C)C)[C@H]2SC1	> 100 µg/mL	–
CCCc1noc(C2=C(C)CS[C@@H]3[C@H](NC(=O)c4ccc(Cl)cc4)C(=O)N23)n1	> 100 µg/mL	Activity [8]: Active
C#CCOC(=O)C1=C(C)CS[C@@H]2[C@H](NC(=O)CCc3ccc(Cl)cc3)C(=O)N12	> 100 µg/mL	–
CC1=C(c2nc(C)no2)N2C(=O)[C@@H](NC(=O)Cc3ccc(C)cc3)[C@H]2SC1	> 100 µg/mL	–

Compound	CC50 at 48 h [1]	further results
CC(=O)OCC1=C(C(=O)O)N2C(=O)[C@@H](NC(=O)Cc3cccs3)[C@H]2SC1 [CEPHALOTHIN]	> 100 µg/mL	–
CCOC(=O)C1=C(C)CS[C@@H]2[C@H](NC(=O)COc3ccc(Cl)cc3)C(=O)N12	41 µg/mL (≈ 99.8 µM)	–
COC(=O)C1=C(C)CS[C@@H]2[C@H](NC(=O)CCc3ccc(OC)cc3)C(=O)N12	> 100 µg/mL	–
CCOC(=O)C1=C(C)CS[C@@H]2[C@H](NC(=O)CCc3ccccc3)C(=O)N12	> 100 µg/mL	–
COC(=O)C1=C(C)CS[C@@H]2[C@H](NC(=O)COc3ccc(Cl)cc3)C(=O)N12	> 100 µg/mL	–
CCCCOC(=O)C1=C(C)CS[C@@H]2[C@H](NC(=O)COc3ccc(Cl)cc3)C(=O)N12	> 100 µg/mL	–
CC1=C(c2nc(C)no2)N2C(=O)[C@@H](NC(=O)[C@H](N)c3ccccc3)[C@H]2SC1	> 100 µg/mL	–
CCCCOC(=O)C1=C(C)CS[C@@H]2[C@H](NC(=O)CCc3ccc(Cl)cc3)C(=O)N12	> 100 µg/mL	–
CCOC(=O)C1=C(C)CS[C@@H]2[C@H](NC(=O)CCc3ccc(OC)cc3)C(=O)N12	> 100 µg/mL	Activity [8]: Active
CCCc1noc(C2=C(C)CS[C@@H]3[C@H](NC(=O)Cc4ccc(C)cc4)C(=O)N23)n1	> 100 µg/mL	–
CCCCOC(=O)C1=C(C)CS[C@@H]2[C@H](NC(=O)COc3ccc(OC)cc3)C(=O)N12	> 100 µg/mL	–
CCCc1noc(C2=C(C)CS[C@@H]3[C@H](NC(=O)Cc4ccccc4)C(=O)N23)n1	> 100 µg/mL	–
CCCCOc1ccc(CCC(=O)N[C@@H]2C(=O)N3C(c4nc(C)no4)=C(C)CS[C@H]23)cc1	74.4 µg/mL (≈ 163 µM)	–
CCOC(=O)C1=C(C)CS[C@@H]2[C@H](NC(=O)COc3ccccc3)C(=O)N12	> 100 µg/mL	–
C#CCNC(=O)C1=C(C)CS[C@@H]2[C@H](NC(=O)COc3ccccc3)C(=O)N12	> 100 µg/mL	–
CCCOC(=O)C1=C(C)CS[C@@H]2[C@H](NC(=O)COc3ccc(Cl)cc3)C(=O)N12	49.2 µg/mL (≈ 116 µM)	–
C=CC1=C(C(=O)O)N2C(=O)[C@@H](NC(=O)/C(=N\O)c3csc(N)n3)[C@H]2SC1	> 100 µg/mL	–
COc1ccc(CCC(=O)N[C@@H]2C(=O)N3C(C(=O)OCc4ccccc4)=C(C)CS[C@H]23)cc1	> 100 µg/mL	–
CCCc1noc(C2=C(C)CS[C@@H]3[C@H](NC(=O)CCc4ccccc4Cl)C(=O)N23)n1	> 100 µg/mL	–
CC1=C(C(=O)O)N2C(=O)[C@@H](NC(=O)[C@H](N)c3ccccc3)[C@H]2SC1 [CEPHALEXIN ANHYDROUS]	–	Activity [9]: inactive
CC1=C(C(=O)O)N2C(=O)[C@@H](NC(=O)CCc3ccc(Br)cc3)[C@H]2SC1	> 100 µg/mL	–
CC1=C(C(=O)OCc2ccccc2)N2C(=O)[C@@H](NC(=O)COc3ccc(Cl)cc3)[C@H]2SC1	> 100 µg/mL	–

Compound	CC50 at 48 h [1]	further results
CC1=C(c2nc(C)no2)N2C(=O)[C@@H](NC(=O)COc3ccc(Cl)cc3)[C@H]2SC1	19.5 µg/mL (≈ 46.4 µM)	Activity [8]: Active
C#CCOC(=O)C1=C(C)CS[C@@H]2[C@H](NC(=O)CCc3ccccc3)C(=O)N12	> 100 µg/mL	–
CC1=C(c2nc(C)no2)N2C(=O)[C@@H](NC(=O)Cc3ccccc3)[C@H]2SC1	> 100 µg/mL	–
COC(=O)C1=C(C)CS[C@@H]2[C@H](NC(=O)COc3ccc(OC)cc3)C(=O)N12	> 100 µg/mL	–
CCCCOC(=O)C1=C(C)CS[C@@H]2[C@H](NC(=O)CCc3ccc(OC)cc3)C(=O)N12	> 100 µg/mL	–
CC1=C(c2nc(C)no2)N2C(=O)[C@@H](NC(=O)OC(C)(C)C)[C@H]2SC1	> 100 µg/mL	–
COc1ccc(OCC(=O)N[C@@H]2C(=O)N3C(C(=O)OCc4ccccc4)=C(C)CS[C@H]23)cc1	> 100 µg/mL	–
CCSC(=O)N[C@@H]1C(=O)N2C(c3nc(C)no3)=C(C)CS[C@H]12	> 100 µg/mL	–
CCCCOc1ccc(CCC(=O)N[C@@H]2C(=O)N3C(c4nc(CCC)no4)=C(C)CS[C@H]23)cc1	> 100 µg/mL	–
CCCc1noc(C2=C(C)CS[C@@H]3[C@H](NC(=O)CCc4ccc(OC)cc4)C(=O)N23)n1	> 100 µg/mL	Activity [8]: Active
COc1ccc(CCC(=O)N[C@@H]2C(=O)N3C(c4nc(C)no4)=C(C)CS[C@H]23)cc1	> 100 µg/mL	–
CCCCOC(=O)C1=C(C)CS[C@@H]2[C@H](NC(=O)CCc3ccccc3)C(=O)N12	> 100 µg/mL	Activity [8]: Active
CCCc1noc(C2=C(C)CS[C@@H]3[C@H](NC(=O)COc4ccc(Cl)cc4)C(=O)N23)n1	64.3 µg/mL (≈ 143 µM)	Activity [8]: Active
CCCOC(=O)C1=C(C)CS[C@@H]2[C@H](NC(=O)COc3ccc(OC)cc3)C(=O)N12	> 100 µg/mL	–
CC1=C(c2nc(C)no2)N2C(=O)[C@@H](NC(=O)Cc3ccc(Cl)c(Cl)c3)[C@H]2SC1	18.9 µg/mL (≈ 42.9 µM)	–
CC1=CS[C@@H]2[C@H](NC(=O)COc3ccccc3)C(=O)N2[C@H]1CO	> 100 µg/mL	–
CC1=C(c2nc(C)no2)N2C(=O)[C@@H](NC(=O)OCC(Cl)(Cl)Cl)[C@H]2SC1	> 100 µg/mL	Activity [8]: Active
COc1ccc(CC(=O)N[C@@H]2C(=O)N3C(c4nc(C)no4)=C(C)CS[C@H]23)cc1	> 100 µg/mL	–
COC(=O)C1=C(C)CS[C@@H]2[C@H](NC(=O)CCc3ccccc3)C(=O)N12	> 100 µg/mL	–
CC1=C(C(=O)O)N2C(=O)[C@@H](NC(=O)c3ccc(Cl)cc3)[C@H]2SC1	> 100 µg/mL	–
CCCOC(=O)C1=C(C)CS[C@@H]2[C@H](NC(=O)[C@H](N)c3ccccc3)C(=O)N12	> 100 µg/mL	–
COC(=O)C1=C(C)CS[C@@H]2[C@H](NC(=O)[C@H](N)c3ccccc3)C(=O)N12	> 100 µg/mL	–
